Reference: ChEMBL document CHEMBL3588747, “Virtual High-Throughput Screening To Identify Novel Activin Antagonists” (J Med Chem, 2015)
Calls of active or inactive are those of the source. The rule behind the calls is not given here.

Columns and labels:
[1] = Cytotoxicity against mouse LbetaT2 cells assessed as reduction in cell viability at 100 uM after 24 hrs by MTT assay; type: functional
Procedure, shortened: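 LβT2 gonadotrope cells seeded 5 × 10^4/well, grown 24 h in DMEM-F12 with 5% FBS and […] D-glucose, then exposed to compound at 10 or 100 µM in growth medium for 24 h. MTT added for a further 2–3 h; absorbance at 490 nm as viability.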

[2] = Solubility of the compound in cell growth medium up to 200 uM after 24 hrs by upright light microscopy; type: physicochemical
Procedure, shortened: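 Compound from 50 mM DMSO stock diluted to 200 µM final in DMEM-F12 with 5% FBS, 1% penicillin/streptomycin, […] D-glucose, held 24 h; precipitate checked visually under upright light microscope.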

Inhibin beta A chain = target: T1, Inhibin beta A chain (Mus musculus, UniProt Q04998); experiment: Antagonist activity at activin A in mouse LbetaT2 cells transfected with -338 promoter region of FSHbeta gene conjugated to luciferase reporter assessed as inhibition of FSHbeta promoter activation by luciferase assay; type: cell-based
T1 sequence (Q04998 whole entry): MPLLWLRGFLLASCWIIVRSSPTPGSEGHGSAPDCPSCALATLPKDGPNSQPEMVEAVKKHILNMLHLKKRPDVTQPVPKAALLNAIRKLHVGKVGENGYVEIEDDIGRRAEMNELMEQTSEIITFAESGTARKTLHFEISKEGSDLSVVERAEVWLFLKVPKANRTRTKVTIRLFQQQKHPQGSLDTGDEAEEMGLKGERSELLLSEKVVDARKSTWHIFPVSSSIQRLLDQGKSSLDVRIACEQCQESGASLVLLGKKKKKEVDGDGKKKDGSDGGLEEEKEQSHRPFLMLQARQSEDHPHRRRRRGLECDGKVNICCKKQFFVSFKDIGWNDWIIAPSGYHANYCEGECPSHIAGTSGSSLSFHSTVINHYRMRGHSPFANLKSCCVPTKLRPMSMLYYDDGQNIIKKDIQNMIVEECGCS
Procedure, shortened: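 −338FSHβ-Luc stably transfected LβT2 cells, 5 × 10^4 cells/well, plated 24 h, then given activin A (0.2 nM) with compound at 0.4–100 µM (in DMSO) or Fst288 0.05–4 nM as control, 6 h at 37 °C in serum-free, phenol red-free DMEM-F12. Cells lysed, luciferase activity read; IC50 from sigmoidal variable-slope fit; means ± SD.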

HepG2 = experiment: […] in human HepG2 cells assessed as cell viability after 96 hrs by MTT assay; type: functional, cell-based; conditions: HepG2, 96 h
Procedure, shortened: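 HepG2 cells (5 × 10^4/well) treated with 1 nM activin A alone (DMSO solvent control) or with compound 1.6–200 µM or Fst288 0.5–8 nM, 96 h at 37 °C in DMEM with 0.2% FBS, pyruvate, glutamine. MTT added 0.5–1 h for viability as reversal of activin-induced apoptosis; IC50 from sigmoidal variable-slope fit; means ± SD.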

[3] = target: T2, Inhibin beta A chain (Mus musculus) (UniProt Q04998); experiment: Inhibition of activin A stimulated 4 day old CD1 mouse ovarian cell proliferation at 200 uM for 4 days by BrdU assay
T2 sequence (whole entry): T1 sequence (Q04998 whole entry)
Procedure, shortened: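 Ovaries from 4-day-old CD1 mice cultured on membrane inserts in DMEM/F12 with 0.03% BSA with 1 nM activin A plus compound at 200 µM (DMSO control; Fst288 4 nM or inhibin A 8 nM references) for 4 days, then 10 µM BrdU for 24 h. Genomic DNA (150 ng) denatured, dot-blotted, probed with anti-BrdU, ECL, densitometry; three independent experiments; ANOVA/Tukey.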

Mus musculus [4] = experiment: Inhibition of activin - stimulated serum FSH level in ovariectomized CD1 mouse at 60 mg/kg, sc by ELISA (reference value: 100%); type: functional
Procedure, shortened: (§1)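 Ovariectomized 12-week-old CD1 mice dosed subcutaneously twice daily for 2 days (4 doses); vehicle TBS or DMSO; Fst288 200 µg/kg for 3 doses as reference. Serum then collected, stored −20 °C, FSH measured by ELISA (sensitivity 0.35 mIU/mL, read 450 nm); vehicle mean set to 100%. 5–7 mice per group, 10 controls; one-way ANOVA with Tukey.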

[5] = target: T3, Growth/differentiation factor 8 (Mus musculus, UniProt O08689); experiment: Antagonist activity at myostatin in mouse LbetaT2 cells transfected with -338 promoter region of FSHbeta gene conjugated to luciferase reporter assessed as inhibition of FSHbeta promoter activation by luciferase assay; type: cell-based
T3 sequence (O08689 whole entry): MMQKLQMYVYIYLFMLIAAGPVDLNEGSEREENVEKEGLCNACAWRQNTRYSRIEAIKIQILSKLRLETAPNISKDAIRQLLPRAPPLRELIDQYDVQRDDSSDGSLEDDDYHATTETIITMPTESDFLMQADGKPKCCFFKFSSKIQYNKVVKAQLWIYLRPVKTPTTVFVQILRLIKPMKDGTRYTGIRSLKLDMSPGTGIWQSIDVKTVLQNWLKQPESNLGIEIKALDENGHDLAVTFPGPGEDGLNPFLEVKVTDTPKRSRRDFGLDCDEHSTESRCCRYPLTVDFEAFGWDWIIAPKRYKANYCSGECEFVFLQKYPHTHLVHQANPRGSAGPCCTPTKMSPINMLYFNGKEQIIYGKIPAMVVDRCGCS
Procedure, shortened: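 Stable −338FSHβ-Luc LβT2 cells were plated at 5 × 10^4/well. They were stimulated with myostatin (0.2 nM) plus DMSO solvent control, or with compound at 0.8–100 µM, for 6 h at 37 °C in serum-free, phenol red-free DMEM-F12. Cells were lysed for luciferase readout. Runs were in triplicate across three experiments, and IC50 came from a sigmoidal variable-slope fit, reported as mean ± SD.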

Mus musculus [6] = experiment: Inhibition of activin - stimulated serum FSH level in ovariectomized CD1 mouse at 30 mg/kg, sc by ELISA (reference value: 100%); type: functional; procedure, shortened: as §1
Mus musculus [7] = experiment: Toxicity in ovariectomized CD1 mouse assessed as liver and kidney histopathology at 60 mg/kg, sc twice daily for 2 days; type: organism-based; conditions: in vivo, 48 h
Procedure, shortened: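 Ovariectomized CD1 mice given vehicle or 60 mg/kg subcutaneously, 4 doses over 2 days; kidney and liver fixed in Modified Davidson's fixative 5 days at 4 °C, paraffin-embedded, H&E stained for histopathology.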

[8] = target: T4, Inhibin beta A chain (Homo sapiens) (UniProt P08476); experiment: Inhibition of interaction of activin A (unknown origin)/ActRIIA-ECD complex with ALK4-ECD-Fc after 120 secs by competitive binding/ Blitz binding assay
T4 sequence (whole entry): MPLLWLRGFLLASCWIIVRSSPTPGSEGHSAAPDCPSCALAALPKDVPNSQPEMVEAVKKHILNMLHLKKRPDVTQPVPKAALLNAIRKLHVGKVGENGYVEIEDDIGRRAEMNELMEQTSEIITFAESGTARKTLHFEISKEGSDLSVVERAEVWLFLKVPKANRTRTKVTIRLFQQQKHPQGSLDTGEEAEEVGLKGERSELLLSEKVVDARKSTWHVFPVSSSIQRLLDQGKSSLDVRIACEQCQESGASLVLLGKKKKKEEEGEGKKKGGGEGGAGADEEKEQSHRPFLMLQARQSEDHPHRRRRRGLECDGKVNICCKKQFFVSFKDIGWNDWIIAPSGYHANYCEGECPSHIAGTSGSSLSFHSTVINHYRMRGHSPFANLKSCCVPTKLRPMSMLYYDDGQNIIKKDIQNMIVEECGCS
Procedure, shortened: (§2)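 ALK4-ECD-Fc (50 ng/mL) captured on a protein A biosensor for 120 s, then dipped into activin A/ActRIIA-ECD premixed 1:2 molar, 1.6 µM final in PBS, with solvent or compound at 0.4, 1.6, 6.25 or 25 µM; 120 s association, 120 s dissociation in PBS; wavelength shift monitored by Blitz.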

Mus musculus [9] = experiment: Inhibition of activin - stimulated serum FSH level in ovariectomized CD1 mouse at 15 mg/kg, sc by ELISA (reference value: 100%); type: functional, organism-based; procedure, shortened: as §1
[10] = target: T4, Inhibin beta A chain (Homo sapiens); experiment: Inhibition of interaction of activin A (unknown origin)/ActRIIA-ECD complex with ALK4-ECD-Fc at 25 uM after 120 secs by competitive binding/ Blitz binding assay; procedure, shortened: as §2
[11] = target: T4, Inhibin beta A chain (Homo sapiens); experiment: Inhibition of interaction of activin A (unknown origin) with ActRIIA-ECD complex at 25 uM after 120 secs by competitive binding/ Blitz binding assay
Procedure, shortened: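 Protein A biosensor (Blitz, dip-and-read) loaded with ActRIIA-ECD-Fc; activin A at 1.6 µM final, with solvent or compound at 25 µM, 120 s association and 120 s dissociation in PBS; real-time wavelength shift recorded.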

[12] = target: Growth/differentiation factor 8 (Homo sapiens) (UniProt O14793); experiment: Inhibition of interaction of myostatin (unknown origin)/ActRIIA-ECD complex with ALK4-ECD-Fc at 25 uM after 120 secs by competitive binding/ Blitz binding assay
Procedure, shortened: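 Blitz biolayer assay: ALK4-ECD-Fc (50 ng/mL) captured on protein A biosensor 120 s, exposed to myostatin/ActRIIA-ECD premixed 1:2 molar at 1.6 µM final in PBS with solvent or compound at 25 µM; 120 s association, 120 s dissociation; real-time wavelength shift.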

Mus musculus [13] = experiment: Toxicity in ovariectomized CD1 mouse assessed as change in behavior at 60 mg/kg, sc twice daily for 2 days; type: organism-based; conditions: in vivo, 48 h
Procedure, shortened: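 Ovariectomized 12-week-old CD1 mice given subcutaneous compound twice daily for 2 days (4 doses); behaviour observed after injection.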

SMILES	IC50 (Inhibin beta A chain)	IC50 (HepG2)	inhibition at 100 µM [1]	solubility [2]	also measured
CC(C)(O)C#Cc1ccc(CN2CCC[C@@H](CCC(=O)N3CCOCC3)C2)s1	4.42 µM	23.2 µM	< 20%	soluble	inhibition [3]: Active
Cc1n[nH]c(O)c1C(c1ccc(-c2ccccc2C(=O)O)o1)c1c(C)n[nH]c1O	> 100 µM	–	< 20%	soluble	–
CCCn1ncc(CN2CCN(CCCc3ccccc3)[C@@H](CCO)C2)c1C	> 100 µM	–	< 20%	soluble	–
O=C(N[C@H](Cc1ccc2c(c1)OCO2)C(=O)N[C@@H](Cc1c[nH]c2ccccc12)C(=O)O)c1ccccc1	> 100 µM	–	< 20%	soluble	–
CCn1c(-c2cccnc2)nc2cc(NC(=O)COC)cc(C(=O)NCc3ccccc3)c21	3.67 µM	12.1 µM	< 20%	soluble	inhibition in vivo at 60 mg/kg (Mus musculus [4]): 70%; IC50 [5]: 47.9 µM; inhibition in vivo at 30 mg/kg (Mus musculus [6]): 70%; Activity (Mus musculus [7]): Non-toxic; inhibition [8]: Dose-dependent effect; Activity (Mus musculus [9]): inactive; Activity [10]: Active; Activity [11]: inactive; Activity [12]: inactive; Activity (Mus musculus [13]): Non-toxic; inhibition [3]: Active

Continued, in another order:

IC50 (Inhibin beta A chain)	IC50 (HepG2)	SMILES	inhibition at 100 µM [1]	solubility [2]	also measured
> 100 µM	–	O=C(NCc1ccccc1)c1nn(CCO)c2c1CN(C1CCCC1)CC2	< 20%	soluble	–
4.18 µM	47.3 µM	COc1ccc(OC[C@@H](O)CN2CCC(O)CC2)c(CNCCc2cccnc2)c1	< 20%	soluble	–
> 100 µM	–	COc1cccc(CO[C@H]2CN(CCc3ccccc3)C(=O)CN(C(=O)[C@@H]3CNC(=O)C3)C2)c1	< 20%	soluble	–
> 100 µM	–	O=C(NCc1cccc(F)c1)[C@@H]1CCC(=O)N(CCCN2CCCC2=O)C1	< 20%	soluble	–
23.6 µM	> 200 µM	O=C1CC[C@](CCC(=O)N2CCC([C@@H](O)c3cccnc3)CC2)(Cc2cccc3ccccc23)N1	< 20%	soluble	–
4.25 µM	43.9 µM	Cn1cc(CN2C[C@H](OCc3cccnc3)CN(Cc3ccc(C#CC(C)(C)O)cc3)CC2=O)cn1	< 20%	soluble	–
